Reference: publication PMC10134466 (ACS Omega, 2023)

Assays:
HeLa cells = details: cited from earlier work
[1] = system: BT-474 human breast ductal carcinoma cells; experiment: 2D dose–response assay; format: cell-based; details: 24 h treatment, n = 3/dose
In short: (§1)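 Cells were trypsinized, seeded at 250,000 cells/mL in 96-well plates and cultured 24 h before dosing. Test compound was dissolved in 100% DMSO and serially diluted 1:2 in media to 5000–40 μg/mL dosing solutions, which were diluted 10-fold in the well (final DMSO ≤1%), in triplicate. Plates were incubated 24 h at 37 °C, 5% CO2, then viability was read by CCK-8. Controls: cell-free media and untreated cells. Absolute IC50 was calculated.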

[2] = system: MCF-7 human breast epithelial adenocarcinoma cells; experiment: 2D dose–response assay; format: cell-based; details: 24 h treatment, n = 3/dose
In short: as §1

[3] = system: AU565 human breast adenocarcinoma cells; experiment: 2D dose–response assay; format: cell-based; details: 24 h treatment, n = 3/dose
In short: as §1

[4] = system: MDA-MB-231 triple negative human breast adenocarcinoma cells; experiment: 2D dose–response assay; format: cell-based; details: 24 h treatment, n = 3/dose
In short: as §1

CCD1065SK HDF = experiment: 2D dose–response assay; format: cell-based, human; details: 24 h treatment, nontumorigenic fibroblasts
In short: as §1

sheep erythrocytes = experiment: Hemolytic activity; format: cell-based; details: sheep RBC 2% v/v, 37 °C, 1 h
In short: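 Fresh sheep RBCs were washed in PBS pH 7.4 until the supernatant was clear, with 1000 rpm, 8 min spins. RBCs were exposed to test compound at 2000–5 μg/mL in PBS containing 5% DMSO, then centrifuged 1000 rpm, 8 min at RT. Supernatant absorbance was read at 540 nm, with 630 nm background. Controls: PBS/5% DMSO (negative) and 1% v/v Triton X-100 (positive).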

BT-474 3D spheroids = experiment: 3D dose–response assay, liquid-overlay spheroids; format: cell-based, human; details: 24 h treatment, n = 3/dose
In short: (§2)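 Spheroids formed by liquid overlay: 250,000 cells/mL in round-bottom nonadherent wells with 2.5% v/v Matrigel, centrifuged 10 min at 1000 rpm, then matured 4 days. Test compound DMSO stocks were serially diluted 1:2 to 10,000–80 μg/mL and diluted 10-fold in wells (final DMSO ≤1% v/v), in triplicate. Incubation 24 h at 37 °C, 5% CO2; viability by CellTiter 3D luminescence. Absolute IC50 by nonlinear regression.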

MDA-MB-231 3D spheroids = experiment: 3D dose–response assay, liquid-overlay spheroids; format: cell-based, human; details: 24 h treatment, n = 3/dose
In short: as §2

[5] = Critical micelle concentration; format: physicochemical; details: 0.1 M NaHCO3, pH 8.7, 22 °C
In short: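 Surface tension across a concentration series was measured by Wilhelmy platinum-plate tensiometry on freshly prepared samples, in triplicate. Separate linear regressions were fitted to the declining and flat regions of the surface tension–concentration curve; their intersection gave the CMC.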

BT-474 cells = experiment: CellTox Green cytotoxicity assay: cell lysis; format: cell-based, human; details: dosed at IC50; 1, 6, 12, 24 h post exposure
MDA-MB-231 cells = experiment: CellTox Green cytotoxicity assay: cell lysis; format: cell-based, human; details: dosed at IC50; 1, 6, 12, 24 h post exposure
[6] = system: nontumorigenic keratinocytes; details: 30 μM; cited from earlier work
osteoblasts = details: 5 μM; cited from earlier work
erythrocytes = details: therapeutic dose used for viral inactivation; cited from earlier work

Substance	IC50 toward HeLa cells (HeLa cells) [µg/mL]	IC50 2D monolayer BT-474 [1] [µg/mL]	IC50 2D monolayer MCF-7 [2] [µg/mL]	IC50 2D monolayer AU565 [3] [µg/mL]	IC50 2D monolayer MDA-MB-231 [4] [µg/mL]	IC50 2D monolayer CCD1065SK HDF (CCD1065SK HDF) [µg/mL]	IC50 erythrocytes (50% of RBCs lysed) (sheep erythrocytes) [µg/mL]	IC50 3D spheroids BT-474 (BT-474 3D spheroids) [µg/mL]	IC50 3D spheroids MDA-MB-231 (MDA-MB-231 3D spheroids) [µg/mL]	CMC [5] [µg/mL]	extent of cell lysis, BT-474 (BT-474 cells)	extent of cell lysis, MDA-MB-231 (MDA-MB-231 cells)	cell viability, nontumorigenic keratinocytes [6] [%]	cell viability, osteoblasts (osteoblasts) [%]	concentration at which rapid lysis of erythrocytes occurred (erythrocytes) [µM]
C15-surfactin	25.2														
C15-surfactin-O-methyl ester	47.7														
Surfactin [Compound 1, reference compound]		21	24	110	84	180	38	330	140	9.5	cell lysis of both BT-474 and MDA-MB-231 cells was observed	cell lysis of both BT-474 and MDA-MB-231 cells was observed	100	100	40
